# Experimental data reported in ChEMBL document CHEMBL5661979, “Pharmacological inhibition of BMK1 suppresses tumor growth through promyelocytic leukemia protein” (Cancer Cell, 2010).
# Active and inactive are the calls of the source. The calls are words filed in the database; no cut-off is given here.
# Experiments:
# [1] = target: T1, Ribosomal protein S6 kinase alpha-3 (Homo sapiens, UniProt P51812); assay: Inhibition of RSK2 domain 2 in human HeLa cells lysate at 10 uM pre incubated for 15 mins followed by ADP acyl phosphate probe addition and measured after 10 mins by LC-MS/MS analysis relative to control; type: subcellular; conditions: time 25.0 min
# T1 sequence (P51812 whole entry, the tested form may be a part): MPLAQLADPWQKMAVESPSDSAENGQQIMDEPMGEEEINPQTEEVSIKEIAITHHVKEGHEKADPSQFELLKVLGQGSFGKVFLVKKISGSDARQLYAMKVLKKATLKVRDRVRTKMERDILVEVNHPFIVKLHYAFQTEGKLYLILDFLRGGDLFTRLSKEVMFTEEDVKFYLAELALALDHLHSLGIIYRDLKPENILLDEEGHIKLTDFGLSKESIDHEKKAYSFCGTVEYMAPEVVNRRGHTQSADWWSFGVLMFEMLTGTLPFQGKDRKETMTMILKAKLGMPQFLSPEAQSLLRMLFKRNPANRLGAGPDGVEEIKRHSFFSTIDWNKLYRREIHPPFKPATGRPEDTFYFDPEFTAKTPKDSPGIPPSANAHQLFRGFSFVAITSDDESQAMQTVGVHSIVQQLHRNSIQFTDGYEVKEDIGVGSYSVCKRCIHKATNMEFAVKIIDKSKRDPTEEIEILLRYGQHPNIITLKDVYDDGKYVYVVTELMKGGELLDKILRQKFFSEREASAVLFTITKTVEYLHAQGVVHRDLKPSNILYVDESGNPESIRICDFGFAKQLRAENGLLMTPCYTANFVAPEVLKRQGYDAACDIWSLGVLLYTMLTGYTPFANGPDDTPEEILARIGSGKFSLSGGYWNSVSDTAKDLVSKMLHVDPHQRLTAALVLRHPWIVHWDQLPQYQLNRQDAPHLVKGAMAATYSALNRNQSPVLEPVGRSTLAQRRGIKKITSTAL
# [2] = target: Calcium/calmodulin-dependent protein kinase kinase 1 (Homo sapiens, UniProt Q8N5S9); assay: Inhibition of CAMKK1 in human HeLa cells lysate at 50 uM pre incubated for 15 mins followed by ADP acyl phosphate probe addition and measured after 10 mins by LC-MS/MS analysis relative to control; type: subcellular; conditions: time 25.0 min
# Procedure, shortened: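 KiNativ profiling in HeLa lysate (5 mg/mL total protein). Lysate incubated 15 min with inhibitor at 50, 10, 2, 0.8 or 0 μM. ATP or ADP acylphosphate probe then added (5 μM final) and reacted 10 min. Reaction stopped with urea and analysed by targeted MS, using up to four fragment ions per kinase peptide-probe conjugate. % inhibition taken against untreated lysate. Run in duplicate.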
# [3] = target: T2, Mixed lineage kinase domain-like protein (Homo sapiens) (UniProt Q8NB16); assay: Inhibition of MLKL in human HeLa cells lysate at 2 uM pre incubated for 15 mins followed by ADP acyl phosphate probe addition and measured after 10 mins by LC-MS/MS analysis relative to control; type: subcellular; conditions: time 25.0 min
# T2 sequence (whole entry): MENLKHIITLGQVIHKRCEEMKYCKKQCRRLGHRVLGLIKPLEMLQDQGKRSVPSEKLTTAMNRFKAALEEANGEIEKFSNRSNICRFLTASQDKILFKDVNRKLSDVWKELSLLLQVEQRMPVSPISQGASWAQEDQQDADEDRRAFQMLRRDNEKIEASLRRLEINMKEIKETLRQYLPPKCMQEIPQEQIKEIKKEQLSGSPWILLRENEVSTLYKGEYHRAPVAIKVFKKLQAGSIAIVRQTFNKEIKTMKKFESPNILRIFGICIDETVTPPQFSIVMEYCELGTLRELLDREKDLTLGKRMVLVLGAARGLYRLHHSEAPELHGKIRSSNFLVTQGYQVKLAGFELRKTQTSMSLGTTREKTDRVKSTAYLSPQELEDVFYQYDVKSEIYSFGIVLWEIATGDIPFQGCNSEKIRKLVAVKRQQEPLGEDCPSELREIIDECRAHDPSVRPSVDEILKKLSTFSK
# [4] = target: T1, Ribosomal protein S6 kinase alpha-3; assay: Inhibition of RSK2 domain 2 K2 site in human HeLa cells lysate pre incubated for 15 mins followed by ADP acyl phosphate probe addition and measured after 10 mins by LC-MS/MS analysis; type: subcellular
# [5] = target: Mitogen-activated protein kinase kinase kinase 2 (Homo sapiens, UniProt Q9Y2U5); assay: Inhibition of MAP3K2 in human HeLa cells lysate pre incubated for 15 mins followed by ADP acyl phosphate probe addition and measured after 10 mins by LC-MS/MS analysis; type: subcellular
# Mitogen-activated protein kinase kinase kinase 2, sequence (Q9Y2U5 whole entry): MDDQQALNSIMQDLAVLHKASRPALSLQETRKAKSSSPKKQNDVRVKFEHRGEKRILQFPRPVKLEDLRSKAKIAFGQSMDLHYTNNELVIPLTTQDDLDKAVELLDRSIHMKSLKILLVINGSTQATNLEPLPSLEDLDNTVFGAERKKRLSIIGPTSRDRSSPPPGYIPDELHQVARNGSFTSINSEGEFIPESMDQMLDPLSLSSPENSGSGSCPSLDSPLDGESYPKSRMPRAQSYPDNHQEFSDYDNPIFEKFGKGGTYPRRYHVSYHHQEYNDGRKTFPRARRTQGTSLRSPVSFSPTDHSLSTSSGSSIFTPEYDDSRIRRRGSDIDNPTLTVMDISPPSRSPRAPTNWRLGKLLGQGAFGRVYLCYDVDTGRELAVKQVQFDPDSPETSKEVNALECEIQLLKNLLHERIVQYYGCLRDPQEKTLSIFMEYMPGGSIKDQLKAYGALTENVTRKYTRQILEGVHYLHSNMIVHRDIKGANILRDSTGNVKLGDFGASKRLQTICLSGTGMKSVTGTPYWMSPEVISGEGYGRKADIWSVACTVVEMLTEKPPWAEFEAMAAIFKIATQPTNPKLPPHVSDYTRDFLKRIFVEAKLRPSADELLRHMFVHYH
# [6] = target: T3, Serine/threonine-protein kinase Chk1 (Homo sapiens) (UniProt O14757); assay: Inhibition of CHK1 in human HeLa cells lysate at 50 uM pre incubated for 15 mins followed by ATP acyl phosphate probe addition and measured after 10 mins by LC-MS/MS analysis relative to control; type: subcellular; conditions: time 25.0 min
# T3 sequence (whole entry): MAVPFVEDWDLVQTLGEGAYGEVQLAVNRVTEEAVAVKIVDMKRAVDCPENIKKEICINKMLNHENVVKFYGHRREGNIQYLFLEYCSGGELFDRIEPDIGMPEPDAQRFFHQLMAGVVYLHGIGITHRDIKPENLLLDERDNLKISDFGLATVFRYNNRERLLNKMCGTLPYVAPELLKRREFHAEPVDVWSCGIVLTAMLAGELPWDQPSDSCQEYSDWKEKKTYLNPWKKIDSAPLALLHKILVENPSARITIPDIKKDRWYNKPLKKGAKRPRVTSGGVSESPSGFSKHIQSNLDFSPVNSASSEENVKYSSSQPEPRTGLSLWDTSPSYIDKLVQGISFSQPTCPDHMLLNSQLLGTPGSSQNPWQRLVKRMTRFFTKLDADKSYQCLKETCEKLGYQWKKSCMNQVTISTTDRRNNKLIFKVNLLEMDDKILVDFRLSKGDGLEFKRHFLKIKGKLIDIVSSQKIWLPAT
# [7] = target: Mixed lineage kinase domain-like protein (Homo sapiens, UniProt Q8NB16); assay: Inhibition of MLKL in human HeLa cells lysate pre incubated for 15 mins followed by ATP acyl phosphate probe addition and measured after 10 mins by LC-MS/MS analysis; type: subcellular
# [8] = target: T4, Phosphatidylinositol 4-phosphate 3-kinase C2 domain-containing subunit beta (Homo sapiens, UniProt O00750); assay: Inhibition of PIK3C2B in human HeLa cells lysate pre incubated for 15 mins followed by ATP acyl phosphate probe addition and measured after 10 mins by LC-MS/MS analysis; type: subcellular
# T4 sequence (O00750 whole entry, the tested form may be a part): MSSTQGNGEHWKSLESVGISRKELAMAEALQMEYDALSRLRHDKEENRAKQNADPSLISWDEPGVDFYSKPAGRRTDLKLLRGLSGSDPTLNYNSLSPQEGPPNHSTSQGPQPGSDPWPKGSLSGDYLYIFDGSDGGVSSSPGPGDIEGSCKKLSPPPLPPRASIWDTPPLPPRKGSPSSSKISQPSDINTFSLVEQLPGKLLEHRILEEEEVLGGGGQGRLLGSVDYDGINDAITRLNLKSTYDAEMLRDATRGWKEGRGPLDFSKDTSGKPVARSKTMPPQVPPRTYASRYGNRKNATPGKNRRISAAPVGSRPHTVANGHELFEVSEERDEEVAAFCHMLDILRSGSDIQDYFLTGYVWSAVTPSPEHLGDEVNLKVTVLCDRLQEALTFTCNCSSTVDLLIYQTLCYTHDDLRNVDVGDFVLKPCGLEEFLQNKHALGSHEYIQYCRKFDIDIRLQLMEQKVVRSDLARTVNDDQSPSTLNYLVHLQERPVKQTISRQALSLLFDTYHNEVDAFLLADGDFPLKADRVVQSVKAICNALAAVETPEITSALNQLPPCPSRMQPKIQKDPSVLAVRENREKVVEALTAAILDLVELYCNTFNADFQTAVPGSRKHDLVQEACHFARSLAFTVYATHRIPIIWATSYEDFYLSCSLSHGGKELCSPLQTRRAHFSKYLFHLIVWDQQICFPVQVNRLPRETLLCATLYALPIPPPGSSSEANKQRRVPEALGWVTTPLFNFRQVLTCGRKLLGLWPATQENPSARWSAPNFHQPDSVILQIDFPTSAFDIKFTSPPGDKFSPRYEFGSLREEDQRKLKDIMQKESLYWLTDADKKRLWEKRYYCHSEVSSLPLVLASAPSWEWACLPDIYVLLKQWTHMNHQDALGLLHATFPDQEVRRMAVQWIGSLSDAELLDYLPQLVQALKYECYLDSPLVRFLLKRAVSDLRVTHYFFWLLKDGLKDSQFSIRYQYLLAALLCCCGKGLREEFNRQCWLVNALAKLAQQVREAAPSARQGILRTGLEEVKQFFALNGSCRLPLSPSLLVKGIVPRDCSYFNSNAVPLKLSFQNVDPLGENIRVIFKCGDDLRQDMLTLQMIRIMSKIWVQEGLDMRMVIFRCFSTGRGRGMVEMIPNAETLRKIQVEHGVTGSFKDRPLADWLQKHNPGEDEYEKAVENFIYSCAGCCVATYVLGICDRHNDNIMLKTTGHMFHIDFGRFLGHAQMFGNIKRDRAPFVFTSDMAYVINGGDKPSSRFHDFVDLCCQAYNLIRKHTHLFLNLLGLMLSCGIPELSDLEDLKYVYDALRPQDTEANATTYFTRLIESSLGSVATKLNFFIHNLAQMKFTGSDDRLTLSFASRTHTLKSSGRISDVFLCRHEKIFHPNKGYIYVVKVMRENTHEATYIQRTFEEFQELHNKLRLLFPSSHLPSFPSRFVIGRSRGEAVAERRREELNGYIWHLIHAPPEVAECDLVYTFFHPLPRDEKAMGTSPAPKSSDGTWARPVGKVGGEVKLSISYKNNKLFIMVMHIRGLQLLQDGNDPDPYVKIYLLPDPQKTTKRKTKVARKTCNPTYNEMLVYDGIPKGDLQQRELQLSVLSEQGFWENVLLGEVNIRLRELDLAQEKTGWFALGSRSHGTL
# [9] = target: Ribosomal protein S6 kinase beta-2 (Homo sapiens, UniProt Q9UBS0); assay: Inhibition of P70S6KB in human HeLa cells lysate pre incubated for 15 mins followed by ATP acyl phosphate probe addition and measured after 10 mins by LC-MS/MS analysis; type: subcellular
# [10] = target: T4, Phosphatidylinositol 4-phosphate 3-kinase C2 domain-containing subunit beta; assay: Inhibition of PIK3C2B in human HeLa cells lysate at 2 uM pre incubated for 15 mins followed by ATP acyl phosphate probe addition and measured after 10 mins by LC-MS/MS analysis relative to control; type: subcellular; conditions: time 25.0 min
# [11] = target: Serine/threonine-protein kinase SMG1 (Homo sapiens, UniProt Q96Q15); assay: Inhibition of SMG1 in human HeLa cells lysate at 2 uM pre incubated for 15 mins followed by ATP acyl phosphate probe addition and measured after 10 mins by LC-MS/MS analysis relative to control; type: subcellular; conditions: time 25.0 min
# [12] = Inhibition of MAP3K2/MAP3K3 in human HeLa cells lysate pre incubated for 15 mins followed by ATP acyl phosphate probe addition and measured after 10 mins by LC-MS/MS analysis; type: subcellular
# [13] = target: Tyrosine-protein kinase CSK (Homo sapiens, UniProt P41240); assay: Inhibition of CSK in human HeLa cells lysate pre incubated for 15 mins followed by ATP acyl phosphate probe addition and measured after 10 mins by LC-MS/MS analysis; type: subcellular
# Tyrosine-protein kinase CSK, sequence (P41240 whole entry): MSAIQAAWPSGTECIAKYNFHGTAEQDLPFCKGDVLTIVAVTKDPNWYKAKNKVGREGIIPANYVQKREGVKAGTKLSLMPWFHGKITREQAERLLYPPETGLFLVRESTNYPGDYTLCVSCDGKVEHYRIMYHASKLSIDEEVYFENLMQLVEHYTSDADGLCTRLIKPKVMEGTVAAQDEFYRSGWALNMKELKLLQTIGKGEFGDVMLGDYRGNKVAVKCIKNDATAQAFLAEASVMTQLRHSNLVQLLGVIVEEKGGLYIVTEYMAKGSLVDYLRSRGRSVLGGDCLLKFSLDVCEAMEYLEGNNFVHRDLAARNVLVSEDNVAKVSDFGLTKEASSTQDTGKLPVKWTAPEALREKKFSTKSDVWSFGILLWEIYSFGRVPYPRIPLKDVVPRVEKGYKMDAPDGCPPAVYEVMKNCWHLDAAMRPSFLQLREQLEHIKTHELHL
# [14] = Toxicity in C57Bl/6 mouse assessed as distress effect at 50 mg/kg, ip for 14 days; type: organism-based; conditions: in vivo, 336 h, time 14 day
# [15] = target: Mitogen-activated protein kinase 7 (Mus musculus) (UniProt Q9WVS8); assay: Inhibition of BMK1 in mouse MEF cells assessed as increase in p21 protein expression at 5 uM incubated for 16 hrs by Western blot analysis; type: cell-based
# Procedure, shortened: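 Pml+/+ or Pml−/− MEFs treated ±5 μM inhibitor for 16 h. Lysates western blotted for p21, quantified by densitometry and normalized to GAPDH, relative to untreated Pml+/+ MEF set as 1. n = 3, ±SEM.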
# [16] = target: Mitogen-activated protein kinase kinase kinase kinase 2 (Homo sapiens, UniProt Q12851); assay: Inhibition of GCK in human HeLa cells lysate pre incubated for 15 mins followed by ADP acyl phosphate probe addition and measured after 10 mins by LC-MS/MS analysis; type: subcellular
# Mitogen-activated protein kinase kinase kinase kinase 2, sequence (Q12851 whole entry): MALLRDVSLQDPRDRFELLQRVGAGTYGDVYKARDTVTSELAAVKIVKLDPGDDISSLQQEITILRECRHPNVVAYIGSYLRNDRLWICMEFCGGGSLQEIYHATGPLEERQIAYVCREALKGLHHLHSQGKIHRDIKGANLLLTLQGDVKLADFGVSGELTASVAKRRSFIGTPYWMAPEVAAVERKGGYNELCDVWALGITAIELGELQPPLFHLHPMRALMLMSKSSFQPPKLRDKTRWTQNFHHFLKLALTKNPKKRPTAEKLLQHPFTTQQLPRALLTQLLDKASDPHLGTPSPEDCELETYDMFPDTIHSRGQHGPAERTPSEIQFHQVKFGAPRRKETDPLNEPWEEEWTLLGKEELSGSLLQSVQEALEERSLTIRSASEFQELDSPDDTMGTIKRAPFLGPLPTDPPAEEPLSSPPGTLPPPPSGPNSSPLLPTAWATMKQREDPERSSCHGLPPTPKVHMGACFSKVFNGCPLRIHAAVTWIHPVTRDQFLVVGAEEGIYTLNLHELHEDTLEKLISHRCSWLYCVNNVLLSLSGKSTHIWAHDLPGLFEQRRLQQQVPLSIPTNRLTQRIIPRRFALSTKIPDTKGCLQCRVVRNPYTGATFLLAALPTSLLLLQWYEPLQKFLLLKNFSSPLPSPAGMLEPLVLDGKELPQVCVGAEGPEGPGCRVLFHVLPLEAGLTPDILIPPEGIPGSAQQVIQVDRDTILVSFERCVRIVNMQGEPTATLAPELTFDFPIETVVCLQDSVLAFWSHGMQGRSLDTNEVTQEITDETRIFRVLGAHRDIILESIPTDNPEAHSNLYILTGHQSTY
# [17] = target: Interferon-induced, double-stranded RNA-activated protein kinase (Homo sapiens, UniProt P19525); assay: Inhibition of PKR in human HeLa cells lysate at 50 uM pre incubated for 15 mins followed by ATP acyl phosphate probe addition and measured after 10 mins by LC-MS/MS analysis relative to control; type: subcellular; conditions: time 25.0 min
# Interferon-induced, double-stranded RNA-activated protein kinase, sequence (P19525 whole entry): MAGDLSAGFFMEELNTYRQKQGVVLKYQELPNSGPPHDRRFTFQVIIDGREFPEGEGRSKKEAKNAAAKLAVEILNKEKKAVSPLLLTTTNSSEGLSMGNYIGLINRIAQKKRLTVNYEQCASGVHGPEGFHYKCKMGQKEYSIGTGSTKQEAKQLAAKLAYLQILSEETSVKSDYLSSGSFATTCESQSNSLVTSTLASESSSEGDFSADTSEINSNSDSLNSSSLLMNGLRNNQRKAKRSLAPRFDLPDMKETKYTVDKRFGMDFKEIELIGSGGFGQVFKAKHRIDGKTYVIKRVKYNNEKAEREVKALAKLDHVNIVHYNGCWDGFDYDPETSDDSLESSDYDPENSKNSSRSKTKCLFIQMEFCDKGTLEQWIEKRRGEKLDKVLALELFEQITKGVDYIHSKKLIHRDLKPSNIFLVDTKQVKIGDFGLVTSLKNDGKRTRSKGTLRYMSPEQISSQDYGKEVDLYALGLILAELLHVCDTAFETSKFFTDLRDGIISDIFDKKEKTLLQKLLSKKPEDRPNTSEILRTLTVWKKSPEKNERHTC
smiles,measurement,setting,value
CCOc1cc(N2CCC(O)CC2)ccc1Nc1ncc2c(n1)N(C)c1ccccc1C(=O)N2C,inhibition,[1],-5.7%
same,inhibition,[2],17%
same,inhibition,[3],35.6%
same,IC50,[4],47 µM
same,IC50,[5],> 50 µM
same,inhibition,[6],-0.4%
same,IC50,[7],> 50 µM
same,IC50,[8],> 50 µM
same,IC50,[9],> 50 µM
same,inhibition,[10],26.1%
same,inhibition,[11],1.8%
same,IC50,[12],> 50 µM
same,IC50,[13],> 50 µM
same,Activity,[14],Non-Toxic
same,inhibition,[15],Active
same,IC50,[16],> 50 µM
same,inhibition,[17],-8.3%
